Results on 15 compounds are retold here after ChEMBL document CHEMBL1141647, “Novel ofloxacin derivatives: synthesis, antimycobacterial and toxicological evaluation” (Bioorg Med Chem Lett, 2008).

In brackets after ≈: the same amount, converted by molar mass. Where only a bound is given, the exact number is not on record here.

In one series the test system is Vero. In words: Cytotoxicity against african green monkey Vero cells after 72 hrs by MTT assay. Format: cell-based. As to conditions: Chlorocebus sabaeus. A digest of the protocol: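 Vero cells exposed for 72 h; tested up to 62.5 µg/mL. Viability was read as cellular conversion of MTT to formazan, and IC50 was reported in µM.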
On the technique in general: Tetrazolium assays rely on reduction of a dye to a coloured formazan, in cell work by metabolically active cells.

The test system of series [1] is Mycolicibacterium smegmatis. In words: Antimycobacterial activity against Mycobacterium smegmatis ATCC 14468 by agar dilution method. The class given is functional. A digest of the protocol:
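MC² (M. smegmatis) growth inhibition; MIC99 taken as the lowest concentration giving complete inhibition of bacterial growth, in µM.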

The test system of series [2] is Mycobacterium tuberculosis. In words: Antimycobacterial activity against Mycobacterium tuberculosis H37Rv by agar dilution method. Format: functional. A digest of the protocol:
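MIC99 was taken as the lowest concentration giving complete inhibition of bacterial growth.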
A general note: In agar dilution, organisms are placed on agar that contains the substance at set levels.

The target in a further series is DNA gyrase subunit A (Mycolicibacterium smegmatis, UniProt Q59556). Put plainly: Inhibition of Mycobacterium smegmatis DNA gyrase. A digest of the protocol: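 Inhibition of DNA supercoiling by M. smegmatis (MC²) gyrase, run under standard assay conditions. Varying compound amounts were tested against a fixed amount of enzyme, and IC50 was derived from that series. Relaxed circular DNA served as marker, 5% DMSO as solvent control, and moxifloxacin at 5 µg/mL as positive control.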
Chain of DNA gyrase subunit A (Q59556 whole entry): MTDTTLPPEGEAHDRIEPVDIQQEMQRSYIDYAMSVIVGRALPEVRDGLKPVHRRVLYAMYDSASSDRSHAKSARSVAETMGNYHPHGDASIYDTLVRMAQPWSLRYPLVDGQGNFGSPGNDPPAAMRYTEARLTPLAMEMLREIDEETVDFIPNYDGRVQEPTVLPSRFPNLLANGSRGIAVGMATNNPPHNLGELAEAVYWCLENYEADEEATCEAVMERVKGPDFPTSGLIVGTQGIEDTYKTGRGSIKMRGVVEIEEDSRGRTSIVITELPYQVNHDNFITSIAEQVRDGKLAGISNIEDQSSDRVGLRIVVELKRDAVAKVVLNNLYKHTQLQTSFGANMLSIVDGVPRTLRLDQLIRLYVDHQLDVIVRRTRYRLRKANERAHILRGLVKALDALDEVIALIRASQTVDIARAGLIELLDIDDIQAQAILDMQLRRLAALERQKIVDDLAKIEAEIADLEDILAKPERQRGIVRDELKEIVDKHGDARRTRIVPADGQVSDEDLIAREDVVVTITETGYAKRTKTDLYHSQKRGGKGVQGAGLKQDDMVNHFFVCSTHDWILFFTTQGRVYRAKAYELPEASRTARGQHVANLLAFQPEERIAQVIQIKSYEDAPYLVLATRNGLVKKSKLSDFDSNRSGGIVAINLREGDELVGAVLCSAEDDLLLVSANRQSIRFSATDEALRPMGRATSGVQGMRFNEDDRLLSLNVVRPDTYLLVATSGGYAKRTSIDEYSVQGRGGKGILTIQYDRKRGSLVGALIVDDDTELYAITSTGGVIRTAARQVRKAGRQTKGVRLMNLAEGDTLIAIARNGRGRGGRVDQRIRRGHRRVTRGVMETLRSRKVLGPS

For series [3], the system named is Mus musculus. In words: Phototoxic effect in mouse assessed as ear thickness at 140 mg/kg administered before UV light exposure relative to control. As to conditions: in vivo; call rule not given here. Format: ADME, organism-based. Also noted: dose 140 mg/kg. The gist of the method: (§1)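 Mice dosed at 140 mg/kg and exposed to UV immediately after dosing. Irradiation ended at 4 h. Ear thickness (mm) was measured at 0 (pre-dose), 4, 24, 48, 72 and 96 h, left and right ears averaged, mean ± SEM. Comparison was against vehicle controls (0.5% aqueous sodium carboxymethylcellulose, 10 mL/kg) and against the 0 h reading.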

For series [4], the system named is Mus musculus. Put plainly: Phototoxic effect in UV light irradiated mouse assessed as ear thickness at 140 mg/kg, after 96 hrs relative to control. Format: ADME, organism-based. Also noted: dose 140 mg/kg. As to conditions: in vivo. The gist of the method: as §1
Series [5] concerns Mus musculus. Put plainly: Phototoxic effect in UV light irradiated mouse assessed as ear thickness at 140 mg/kg, after 24 hrs relative to control. As to conditions: in vivo. Format: ADME, organism-based. More on the design: dose 140 mg/kg. The gist of the method: as §1
Series [6] has as its system Mus musculus. Put plainly: Phototoxic effect in UV light irradiated mouse assessed as number of mouse bearing erythema at 140 mg/kg, after 4 hrs relative to control. Format: ADME, organism-based. More on the design: dose 140 mg/kg. As to conditions: in vivo. The gist of the method:
(§2)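 Mice received 140 mg/kg and were UV-irradiated immediately after dosing, irradiation ending at 4 h. Both ears were scored for erythema at 0, 4, 24, 48, 72 and 96 h, counted as the number of mice with erythema. Vehicle control was 0.5% aqueous sodium carboxymethylcellulose at 10 mL/kg.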

The subject of series [7] is Mus musculus. In words: Phototoxic effect in mouse assessed as number of mouse bearing erythema at 140 mg/kg administered before UV light exposure relative to control. The class given is ADME, organism-based. Also noted: dose 140 mg/kg. As to conditions: in vivo. A digest of the protocol:
as §2

For series [8], the system named is Mus musculus. Put plainly: Phototoxic effect in UV light irradiated mouse assessed as number of mouse bearing erythema at 140 mg/kg, after 24 hrs relative to control. Format: ADME, organism-based. More on the design: dose 140 mg/kg. As to conditions: in vivo. A digest of the protocol: as §2
Series [9] has as its system Mus musculus. In words: Phototoxic effect in UV light irradiated mouse assessed as ear thickness at 140 mg/kg, after 4 hrs relative to control. The class given is ADME, organism-based. More on the design: dose 140 mg/kg. As to conditions: in vivo. The gist of the method: as §1
Series [10] relates to Mus musculus. Put plainly: Phototoxic effect in UV light irradiated mouse assessed as ear thickness at 140 mg/kg, after 48 hrs relative to control. The class given is ADME, organism-based. As to conditions: in vivo. More on the design: dose 140 mg/kg. A digest of the protocol: as §1
Series [11] relates to Mus musculus. In words: Phototoxic effect in UV light irradiated mouse assessed as ear thickness at 140 mg/kg, after 72 hrs relative to control. Format: ADME, organism-based. More on the design: dose 140 mg/kg. As to conditions: in vivo. A digest of the protocol:
as §1

In series [12] the test system is Mus musculus. In words: Phototoxic effect in UV light irradiated mouse assessed as number of mouse bearing erythema at 140 mg/kg, after 96 hrs relative to control. More on the design: dose 140 mg/kg. Format: ADME, organism-based. As to conditions: in vivo. The gist of the method:
as §2

As a reminder, the IC50 is the concentration at which inhibition is half-maximal. As a reminder, the MIC99 is an inhibitory concentration at the 99% level, which refers to growth in some studies and to a panel of isolates in others.

Take `CC1COc2c(N3CCN(C(=O)C4COc5ccccc5O4)CC3)c(F)c([N+](=O)[O-])c3c(=O)c(C(=O)O)cn1c23` (stereo unspecified): the IC50 with Vero was determined as 113 µM. In addition, the MIC99 in [1] amounted to 11.3 µM (≈ 6.25 µg/mL); in [2], 2.81 µM (≈ 1.56 µg/mL).
For `CC1COc2c(N3CCn4cc(C(=O)O)nc4C3)c(F)c(N)c3c(=O)c(C(=O)O)cn1c23` (stereo unspecified) the same measures were above 141 µM, 5.28 µM (≈ 2.34 µg/mL) and 0.88 µM (≈ 0.39 µg/mL).
On to `CC1CN(c2c(F)c([N+](=O)[O-])c3c(=O)c(C(=O)O)cn4c3c2OCC4C)CC(C)O1` (stereo unspecified), for which the figures for the 50% inhibitory concentration (IC50) against DNA gyrase subunit A and with Vero were above 119 µM and 148 µM, respectively. Moreover, the MIC99 in [1] and in [2] was 1.85 µM (≈ 0.78 µg/mL) each time.
Take `CC1COc2c(N3CCN(C(c4ccccc4)c4ccc(Cl)cc4)CC3)c(F)cc3c(=O)c(C(=O)O)cn1c23` (stereo unspecified): the MIC99 in series [1] is 45.6 µM (≈ 25 µg/mL); in series [2], 5.71 µM (≈ 3.13 µg/mL).
The compound `CC1COc2c(N3CCC4(CC3)OCCO4)c(F)c(N)c3c(=O)c(C(=O)O)cn1c23` (stereo unspecified) came in with an IC50 in the series with Vero above 149 µM. Besides, the figures for the MIC99 in series [1] and in series [2] were 11.2 µM (≈ 4.68 µg/mL) and 3.72 µM (≈ 1.56 µg/mL), respectively.
`CC1COc2c(N3CCc4ccccc4C3C(=O)NC(C)(C)C)c(F)c([N+](=O)[O-])c3c(=O)c(C(=O)O)cn1c23` (stereo unspecified): the IC50 at DNA gyrase subunit A was 92.8 µM; with Vero it was 116 µM. The figures for the MIC99 in series [1] and in series [2] were 2.89 µM (≈ 1.56 µg/mL) and 1.45 µM (≈ 0.781 µg/mL), respectively.
`CC1COc2c(N3CCN(C(=O)c4ccco4)CC3)c(F)c([N+](=O)[O-])c3c(=O)c(C(=O)O)cn1c23` (stereo unspecified) registered a half-maximal inhibitory concentration (IC50) in the series on Vero of 64.2 µM. Also, the MIC99 was 3.21 µM (≈ 1.56 µg/mL) in [1] and 0.8 µM (≈ 0.389 µg/mL) in series [2].
For the compound `CC1COc2c(N3CCC4(CC3)OCCO4)c(F)cc3c(=O)c(C(=O)O)cn1c23` (stereo unspecified), the Activity in the series with Mus musculus [3] is on record as 0.34 mm; with Mus musculus [4], 0.35 mm; with Mus musculus [5], 0.32 mm; in the series with Mus musculus [6] it was “Toxic”; with Mus musculus [7], “Non-toxic”; in the series with Mus musculus [8], “Toxic”. Moreover, the Activity in the series with Mus musculus [9] was 0.37 mm; with Mus musculus [10], 0.31 mm; in the series with Mus musculus [11], 0.32 mm; in the series with Mus musculus [12], “Non-toxic”. Moreover, the values for the IC50 against DNA gyrase subunit A and with Vero were 124 µM and 155 µM, respectively. The figures for the MIC99 in series [1] and in [2] were 3.86 µM (≈ 1.56 µg/mL) and 0.47 µM (≈ 0.19 µg/mL), respectively.
For `CC1COc2c(N3CCC(n4c(=O)[nH]c5cc(Cl)ccc54)CC3)c(F)c([N+](=O)[O-])c3c(=O)c(C(=O)O)cn1c23` (stereo unspecified), the IC50 in the series with Vero was 112 µM. In addition, the MIC99 turned out to be 1.39 µM (≈ 0.776 µg/mL) in series [1] and 0.34 µM (≈ 0.19 µg/mL) in [2].
For `COc1cc2c(cc1OC)CN(c1c(F)cc3c(=O)c(C(=O)O)cn4c3c1OCC4C)CC2` (stereo unspecified) the same measures were above 138 µM, 13.8 µM (≈ 6.25 µg/mL) and 1.72 µM (≈ 0.782 µg/mL).
On the same counts, the results for `CC1COc2c(N3CCN(C)C(c4ccccc4)C3)c(F)c([N+](=O)[O-])c3c(=O)c(C(=O)O)cn1c23` (stereo unspecified) are 130 µM, 6.49 µM (≈ 3.13 µg/mL) and 3.23 µM (≈ 1.56 µg/mL).
In turn, `CC1COc2c(N3CCc4ccccc4C3C(=O)NC(C)(C)C)c(F)cc3c(=O)c(C(=O)O)cn1c23` (stereo unspecified) came in with an IC50 in the series with Vero of 127 µM. Further, the values for the MIC99 in series [1] and in series [2] were 50.7 µM (≈ 25 µg/mL) and 3.16 µM (≈ 1.56 µg/mL), respectively.
For `Cc1onc(-c2c(F)cccc2F)c1C(=O)N1CCN(c2c(F)c([N+](=O)[O-])c3c(=O)c(C(=O)O)cn4c3c2OCC4C)CC1` (stereo unspecified), in the series on Vero, 102 µM corresponded to half-maximal inhibition (IC50). In addition, the MIC99 in [1] was 1.27 µM (≈ 0.779 µg/mL); in series [2] it was 5.1 µM (≈ 3.13 µg/mL).
On the same counts, the results for `CC1COc2c(N3CCC(n4c(=O)[nH]c5cc(Cl)ccc54)CC3)c(F)cc3c(=O)c(C(=O)O)cn1c23` (stereo unspecified) are above 122 µM, 48.7 µM (≈ 25 µg/mL) and 1.52 µM (≈ 0.78 µg/mL).
As to `CC1COc2c(N3CCN(C(=O)C4COc5ccccc5O4)CC3)c(F)cc3c(=O)c(C(=O)O)cn1c23` (stereo unspecified), the MIC99 in [1] was found to be 49.1 µM (≈ 25 µg/mL); in [2], 12.3 µM (≈ 6.25 µg/mL).
